Bioassay records from PubChem BioAssay.
Sampled rows, rich in hits. Any-hit rate of the full collection: about 12%.
WT yeast gro inh – growth inhibition of WT yeast, mitochondrial fusion screen; inhibition, % at 10 µM; hit rate 2.1% among 190,000; AID 1362; mitochondrial fusion phenotypic screen, WT strain; in the data active = inhibition above about 58%; tested in S. cerevisiae
Diaph inh CS – inhibits diaphorase or chemically oxidizes, flagging diaphorase assay artifacts | diaphorase resazurin-to-resorufin fluorescence, NADH, 16 min; bacterial (C. kluyveri) enzyme, not human | inhibition, % at 20 µM | hit rate 0.69% among 190,000;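 active = primary screen inhibition at 20 µM above a set limit, cut at about 50% in these data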
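Assay system: diaphorase enzyme from Clostridium kluyveri; Input: enzyme working solution with 0.14 U/mL diaphorase; Timing: 16 min at room temperature; Technique: resorufin fluorescence, excitation 544 nm, emission 590 nm; Benchmarks: positive control minus NADH, DMSO neutral control.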
Diaph act CS – diaphorase activation or chemical reduction counter-screen; Diaphorase/resazurin coupled assay, resorufin fluorescence, 16 min; active compounds read high; 1 = vehicle wells, 0 = NADH-free wells; hit rate 0.005% among 190,000; activation factor at 20 µM;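 active = diaphorase activity raised at least twofold by the compound at 20 µM; inactive = activation factor below 2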
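test system = bacterial diaphorase enzyme (C. kluyveri) | quantity = enzyme 0.07 U/mL final | reagent = NADH substrate 0.114 mM plus resazurin dye 0.1 mM, final | incubation = 16 min enzyme reaction, ambient temperature | buffer or medium = HEPES pH 7.4 buffer with MgCl2 and Tween 20 | signal = fluorescence of resorufin, 544 nm excitation, 590 nm emission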
Cl transport mod – KCC2 (human) Cl- transport modulation | Q9H2X9 | KCC2 cells, thallium flux FluoZin-2 fluorescence | B-score of Tl+ flux slope (higher = more flux/activation; lower = inhibition) at 10 µM | hit rate 2.2% among 190,000 | AID 1456;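 active = thallium flux slope and its plate-corrected score both differing from the plate sample mean at a set confidence after two filtering rounds, in either direction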;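 note: slope of fluorescence scaled to starting intensity during 10 to 20 s after thallium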
Target sequence (Q9H2X9 whole entry, looked up): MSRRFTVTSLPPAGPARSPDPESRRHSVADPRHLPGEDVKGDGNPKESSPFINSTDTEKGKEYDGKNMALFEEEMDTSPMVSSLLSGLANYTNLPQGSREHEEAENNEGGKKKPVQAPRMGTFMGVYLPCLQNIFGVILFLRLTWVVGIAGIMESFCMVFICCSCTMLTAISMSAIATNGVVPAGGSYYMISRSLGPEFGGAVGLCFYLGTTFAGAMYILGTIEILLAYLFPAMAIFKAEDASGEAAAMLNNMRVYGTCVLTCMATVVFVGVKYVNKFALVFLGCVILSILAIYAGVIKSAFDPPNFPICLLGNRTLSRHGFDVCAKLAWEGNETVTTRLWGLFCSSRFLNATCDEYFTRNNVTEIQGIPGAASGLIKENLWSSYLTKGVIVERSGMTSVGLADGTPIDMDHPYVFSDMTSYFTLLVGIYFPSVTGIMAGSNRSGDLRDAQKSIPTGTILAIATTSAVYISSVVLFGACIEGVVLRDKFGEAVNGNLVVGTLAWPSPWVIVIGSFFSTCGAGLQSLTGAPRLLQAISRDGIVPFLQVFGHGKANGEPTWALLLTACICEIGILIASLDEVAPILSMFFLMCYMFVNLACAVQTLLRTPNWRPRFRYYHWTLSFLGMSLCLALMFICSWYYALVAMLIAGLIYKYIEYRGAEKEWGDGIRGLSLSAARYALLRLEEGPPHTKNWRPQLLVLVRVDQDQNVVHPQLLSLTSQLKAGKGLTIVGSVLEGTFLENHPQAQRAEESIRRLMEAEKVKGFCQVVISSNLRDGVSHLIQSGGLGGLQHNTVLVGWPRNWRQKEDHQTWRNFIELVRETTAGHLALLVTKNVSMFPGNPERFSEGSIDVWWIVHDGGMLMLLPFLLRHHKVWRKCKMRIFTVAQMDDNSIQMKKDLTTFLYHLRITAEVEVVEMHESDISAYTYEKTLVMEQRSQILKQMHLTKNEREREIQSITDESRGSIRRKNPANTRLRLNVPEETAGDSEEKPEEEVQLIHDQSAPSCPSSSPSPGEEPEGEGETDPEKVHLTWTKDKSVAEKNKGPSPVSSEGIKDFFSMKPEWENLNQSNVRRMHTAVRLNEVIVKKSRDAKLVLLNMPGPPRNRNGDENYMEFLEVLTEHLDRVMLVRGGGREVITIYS
ROMK mod – modulators of human ROMK potassium channel. P48048. Tet-inducible ROMK, thallium flux fluorescence; actives lie on both sides. B-score at 10 µM. hit rate 2% among 130,000. AID 1918;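 active = signal ratio slope over the read window, or its plate-corrected B-score, at least 3 SD from the plate mean, either direction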;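 note: B-score of the F/F0 ratio slope over 7 to 12 s after thallium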
L major viab – inhibitors of Leishmania major promastigote growth. Leishmania major promastigotes, resazurin fluorescence viability. inhibition, % at 10 µM. hit rate 9% among 200,000; in the data active = inhibition above about 50%;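 note: promastigotes grown with compound for 44 hours at 28 °C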
KCC2 sec1 – confirmation of human KCC2 transport modulators | HEK293-KCC2, thallium flux, FluoZin2 fluorescence; active compounds read high | hit rate 15% among 3,700 | normalised thallium flux (F/F0 slope) at 10 µM | shares compounds with Cl transport mod | AID 1713;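 active = thallium flux slope above the same plate's solvent-only control mean plus 3 SD; inconclusive = the two replicate wells disagree; inactive = no significant difference from solvent-only control wells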
KCC2 bumet counter – thallium flux persisting under bumetanide in KCC2 cells, counter-screen secondary assay; hit rate 49% among 3,700; normalized thallium flux at 10 µM; shares compounds with Cl transport mod; HEK293-KCC2 + bumetanide/ouabain, thallium flux FluoZin2; active compounds read high;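 active = thallium entry rate above the same plate's blocked-transporter control wells by more than 3 SD; inconclusive = the two repeat wells disagree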;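 note: raw slope of fluorescence over initial fluorescence between 10 and 20 s after thallium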
KCC2 sec2 – KCC2 (human) modulation, second secondary assay; shares compounds with Cl transport mod; HEK293-KCC2, thallium flux FluoZin2 fluorescence; actives lie on both sides; F/F0 rise rate, 10–20 s post-thallium; normalized thallium flux at 10 µM; hit rate 23% among 3,700;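 active = thallium flux slope more than 3 SD above or below the plate's solvent-only control mean, mostly below; inconclusive = the two repeat wells disagreed; inactive = no significant shift from solvent-only controls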
HEK counter1 – counter-screen for KCC2 modulators: effect in parental HEK293 cells; thallium flux FluoZin2, ouabain; baseline-ratio fluorescence slope, 10–20 s after thallium; hit rate 46% among 3,700; AID 1716; thallium flux rate (normalised fluorescence) at 10 µM; shares compounds with Cl transport mod;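 active = thallium flux rate significantly above the same plate's solvent-only control wells, beyond their mean plus 3 SD; inconclusive = the two replicate wells gave conflicting results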
KCC2 retest ouab – modulates human KCC2 on retest with ouabain | shares compounds with Cl transport mod | HEK293-KCC2, thallium flux FluoZin2 fluorescence; bidirectional: low = inhibitor, high = activator | raw Tl+ flux slope (below DMSO = inhibition, above = activation) at 10 µM | hit rate 48% among 3,700 | AID 1717;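 active = thallium flux slope beyond 3 SD from same-plate DMSO control mean in most replicates, usually higher, sometimes lower; inconclusive = repeat tests gave conflicting results; inactive = no significant difference from controls in most replicates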;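 note: slope of initial-normalized fluorescence between seconds 10 and 20 after thallium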
HEK293 Tl flux2 – parental HEK flux effect, counter-screen 2; shares compounds with Cl transport mod; HEK293 parental, thallium flux FluoZin-2 fluorescence slope; thallium flux slope at 10 µM; hit rate 33% among 3,700; AID 1718;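 active = thallium flux slope above the same plate's solvent-control mean plus 3 SD in both duplicate wells; inconclusive = duplicate wells that disagreed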;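 note: run without ouabain in cells lacking the KCC2 cotransporter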
A number is an active result.

How did Cc1ccc(NC(=S)N/N=C2/CCCCc3ccccc32)cc1 do in these assays?
Cl transport mod: 33; KCC2 sec1: inactive; KCC2 bumet counter: 0.04; KCC2 sec2: inconclusive; HEK counter1: 0.033; KCC2 retest ouab: 0.033; HEK293 Tl flux2: 0.031

Results for CCOc1ccc(C(=O)NC(=S)Nc2cccc(NC(=O)c3ccco3)c2)cc1[N+](=O)[O-] ?
WT yeast gro inh: inactive; Diaph inh CS: inactive; Diaph act CS: inactive; Cl transport mod: inactive; L major viab: inactive

What do the screens show for `CCC(C)(C)C1CCC2(CC1)NC(=S)N(c1ccccc1)N2` (centres undefined)?
Cl transport mod: inactive

How did COc1ccc2[nH]c(=O)c(CN(Cc3nnnn3Cc3ccco3)C3CCCCC3)cc2c1 do in these assays?
WT yeast gro inh: inactive; Diaph inh CS: inactive; Diaph act CS: inactive; ROMK mod: inactive; L major viab: inactive

How did CCOc1ccc(S(=O)(=O)N2Cc3ccccc3CC2C(=O)O)cc1 (centres undefined) do in these assays?
Cl transport mod: inactive

Results for COC(=O)c1cc(NS(=O)(=O)c2ccc3c(c2)CCC(=O)N3)cc(C(=O)OC)c1 ?
WT yeast gro inh: inactive; Diaph inh CS: inactive; Diaph act CS: inactive; Cl transport mod: inactive; L major viab: inactive

What do the screens show for `CCOc1ccc(OCCCCn2cnc3ccccc3c2=O)cc1`?
WT yeast gro inh: inactive; Diaph inh CS: inactive; Diaph act CS: inactive; Cl transport mod: inactive; ROMK mod: inactive; L major viab: inactive

Results for N=c1c(C(=O)NCc2ccco2)cc2c(=O)n3ccccc3nc2n1Cc1ccccc1 ?
WT yeast gro inh: inactive; Diaph inh CS: inactive; Diaph act CS: inactive; ROMK mod: inactive; L major viab: inactive

How did Cc1nc(C(=O)NNC(=O)c2ccccc2)c(C(F)(F)F)o1 do in these assays?
Cl transport mod: 4.2; KCC2 sec1: inactive; KCC2 bumet counter: 0.0065; KCC2 sec2: inconclusive; HEK counter1: 0.0087; KCC2 retest ouab: inactive; HEK293 Tl flux2: inactive

What do the screens show for `CCC1CCCCN1S(=O)(=O)c1ccc(C(=O)Nc2nnc(-c3cccs3)o2)cc1` (centres undefined)?
WT yeast gro inh: inactive; Diaph inh CS: inactive; Diaph act CS: inactive; Cl transport mod: 15; L major viab: 99.2; KCC2 sec1: 0.0138; KCC2 bumet counter: 0.0544; KCC2 sec2: inactive; HEK counter1: 0.0243; KCC2 retest ouab: 0.0452; HEK293 Tl flux2: 0.0122

What do the screens show for `COc1ccc(OCC(=O)N/N=C\c2ccco2)cc1`?
WT yeast gro inh: inactive; Diaph inh CS: inactive; Diaph act CS: inactive; Cl transport mod: inactive; ROMK mod: inactive; L major viab: inactive

Results for Cc1ccc(/C=C2\SC(=S)N(/N=C/c3cc([N+](=O)[O-])ccc3O)C2=O)o1 ?
WT yeast gro inh: inactive; Diaph inh CS: 63; Diaph act CS: inactive; Cl transport mod: 3.8; ROMK mod: inactive; L major viab: inactive; KCC2 sec1: inactive; KCC2 bumet counter: 0.013; KCC2 sec2: inactive; HEK counter1: 0.0096; KCC2 retest ouab: 0.028; HEK293 Tl flux2: inactive

What do the screens show for `COC(=O)c1ccccc1NC(=S)NC(=O)c1ccccc1C`?
WT yeast gro inh: inactive; Diaph inh CS: inactive; Diaph act CS: inactive; Cl transport mod: 4.73; ROMK mod: inactive; L major viab: inactive; KCC2 sec1: inactive; KCC2 bumet counter: 0.0401; KCC2 sec2: inactive; HEK counter1: 0.0135; KCC2 retest ouab: inconclusive; HEK293 Tl flux2: inconclusive

How did CCOCCCn1c(SCC(=O)NCc2ccc3c(c2)OCO3)nc2ccccc2c1=O do in these assays?
WT yeast gro inh: inactive; Diaph inh CS: inactive; Diaph act CS: inactive; Cl transport mod: inactive; ROMK mod: inactive; L major viab: inactive

Results for COc1cccc(CNC(=O)CCC2CCCN(C(=O)CCn3cncn3)C2)c1 (centres undefined) ?
WT yeast gro inh: inactive; Diaph inh CS: inactive; Diaph act CS: inactive; Cl transport mod: inactive; ROMK mod: inactive; L major viab: inactive

How did CCC/C=N/NC(=O)c1cccc(Br)c1 do in these assays?
WT yeast gro inh: inactive; Diaph inh CS: inactive; Diaph act CS: inactive; Cl transport mod: inactive; ROMK mod: inactive; L major viab: inactive

How did Cn1c(SCc2c(Cl)cccc2Cl)nc(C(F)(F)F)cc1=O do in these assays?
WT yeast gro inh: inactive; Diaph inh CS: inactive; Diaph act CS: inactive; Cl transport mod: inactive; L major viab: inactive

Results for S=c1nc(-c2ccccc2)oc2c1CCCC2 ?
WT yeast gro inh: inactive; Diaph inh CS: 65; Diaph act CS: inactive; Cl transport mod: 5.3; L major viab: inactive; KCC2 sec1: inactive; KCC2 bumet counter: 0.045; KCC2 sec2: inactive; HEK counter1: 0.012; KCC2 retest ouab: inconclusive; HEK293 Tl flux2: 0.013

What do the screens show for `CC1CCC/C(=N\NC(=S)Nc2ccccc2)C1` (centres undefined)?
WT yeast gro inh: inactive; Diaph inh CS: inactive; Diaph act CS: inactive; Cl transport mod: 14.8; ROMK mod: inactive; L major viab: inactive; KCC2 sec1: 0.0144; KCC2 bumet counter: 0.0494; KCC2 sec2: inactive; HEK counter1: 0.0177; KCC2 retest ouab: 0.0353; HEK293 Tl flux2: 0.0118

Results for O=C(NC(=S)Nc1ccc(Oc2ccccc2)cc1)c1ccc(Cl)cc1 ?
WT yeast gro inh: inactive; Diaph inh CS: inactive; Diaph act CS: inactive; Cl transport mod: 31; ROMK mod: inactive; L major viab: inactive; KCC2 sec1: inactive; KCC2 bumet counter: 0.022; KCC2 sec2: inconclusive; HEK counter1: 0.016; KCC2 retest ouab: 0.028; HEK293 Tl flux2: 0.014

What do the screens show for `CC1CC(C)CN(S(=O)(=O)c2ccc(C(=O)Nc3sccc3C(N)=O)cc2)C1` (centres undefined)?
WT yeast gro inh: inactive; Diaph inh CS: inactive; Diaph act CS: inactive; Cl transport mod: inactive; L major viab: inactive
